Measured values taken from ChEMBL document CHEMBL1133169, “A light-inactivated antibiotic” (2000).
Converted amounts (≈) assume the structure as drawn.

Key:
Assay type in all cases: functional
[1] = Minimum inhibitory activity towards Bacillus subtilis ATCC 33608
Outline: (§1)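 Broth microdilution in Mueller-Hinton broth, inoculum 5 × 10^5 CFU/mL. MIC taken as the lowest antibiotic concentration preventing growth, judged by absence of turbidity after 24 h at 37 °C.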

[2] = tested on: Enterococcus faecalis; assay: Minimum inhibitory activity towards Enterococcus faecalis ATCC 29212; outline: as §1
[3] = tested on: Klebsiella pneumoniae; assay: Minimum inhibitory activity towards Klebsiella pneumoniae ATCC 10031; outline: as §1
[4] = tested on: Staphylococcus aureus; assay: Minimum inhibitory activity towards Staphylococcus aureus ATCC 25923; outline: as §1

## CC(=O)OCC1=C(C(=O)O)N2C(=O)[C@@H](NC(=O)[C@@H](Cc3ccccc3)NNC(=O)OCc3ccccc3[N+](=O)[O-])C2SC1 (some centres undefined)
[1]
  MIC: 2 µg/mL (≈ 3.26 µM)
[2]
  MIC: > 32 µg/mL
[3]
  MIC: 32 µg/mL (≈ 52.2 µM)
[4]
  MIC: 1 µg/mL (≈ 1.63 µM)
